Assay outcomes as filed in PubChem BioAssay.
UHRF1 MBD2 ctr: UHRF1 methylated DNA binding inhibitors, primary screen, counter-screen for MBD2 inhibitor project, biochemical, TR-FRET, human UHRF1, single concentration | E3 ubiquitin-protein ligase UHRF1 (Homo sapiens), Q96T88 | UHRF1 binding to methylated oligo | inhibition, % at 4.4 µM | actives 0.75% (n = 370,000) | AID 687016, 2013;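 note: UHRF1 SRA domain binding a hemimethylated CpG hairpin DNA probe; 0% = median of test compound wells and 100% = reference inhibitor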
Target sequence (Q96T88 whole entry, looked up, the tested form may be a part): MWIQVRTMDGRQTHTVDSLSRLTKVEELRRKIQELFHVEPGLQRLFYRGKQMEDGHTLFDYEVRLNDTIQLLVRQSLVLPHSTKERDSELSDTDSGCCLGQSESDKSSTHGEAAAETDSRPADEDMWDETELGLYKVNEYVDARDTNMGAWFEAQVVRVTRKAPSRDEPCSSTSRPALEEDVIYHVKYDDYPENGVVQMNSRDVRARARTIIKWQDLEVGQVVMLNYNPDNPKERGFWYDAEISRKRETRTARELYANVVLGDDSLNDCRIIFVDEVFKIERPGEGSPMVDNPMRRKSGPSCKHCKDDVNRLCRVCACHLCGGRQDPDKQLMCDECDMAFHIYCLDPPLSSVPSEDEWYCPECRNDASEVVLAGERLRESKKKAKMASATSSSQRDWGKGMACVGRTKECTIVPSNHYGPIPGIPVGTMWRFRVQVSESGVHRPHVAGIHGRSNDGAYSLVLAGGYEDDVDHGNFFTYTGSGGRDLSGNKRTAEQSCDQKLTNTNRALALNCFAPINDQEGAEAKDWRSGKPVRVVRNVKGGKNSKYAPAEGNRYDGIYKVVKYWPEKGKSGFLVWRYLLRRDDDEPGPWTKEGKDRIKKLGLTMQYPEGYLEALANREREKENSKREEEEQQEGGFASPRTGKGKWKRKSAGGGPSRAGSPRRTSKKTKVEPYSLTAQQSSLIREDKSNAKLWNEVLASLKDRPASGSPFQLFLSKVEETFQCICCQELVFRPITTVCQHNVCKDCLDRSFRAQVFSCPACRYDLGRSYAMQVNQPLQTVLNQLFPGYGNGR
TDP2 absorb: human TDP2 enzyme inhibitors, primary screen, biochemical, epi absorbance, recombinant enzyme | Tyrosyl-DNA phosphodiesterase 2 (Homo sapiens), O95551 | T5PNP hydrolysis, p-nitrophenol absorbance 415 nm | inhibition, % at 12.8 µM | actives 0.34% (n = 370,000);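 active = inhibition above the mean of all tested compounds plus 3 SD, set per campaign, cut at about 25% in these data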;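 note: 0% = DMSO with enzyme and 100% = buffer with substrate but no TDP2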
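Read-out basis: percent inhibition. System: recombinant human TDP2. Buffer or medium: Mg2+-containing Tris-HCl buffer, pH 7.5. Repeats: single replicate. Timing: reaction 2 h, 37 °C. Benchmarks: high control without enzyme, low control DMSO plus TDP2. Probe or stimulus: 5 mM T5PNP. Doses: 12.8 µM only. Measured by: epi absorbance of p-nitrophenol freed from T5PNP by hydrolysis.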
LEDGF integ inh: blockers of LEDGF/p75-dependent integrase strand transfer – biochemical, TR-FRET, high throughput, primary screen; HIV-1 integrase (with human LEDGF/p75); TR-FRET IN-LEDGF/p75 DNA integration, Eu/Cy5; inhibition, % at 3.7 µM; actives 0.64% (n = 370,000); AID 743269, 2014;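 active = inhibition above the screen-wide mean plus 3 SD, cut at about 13% in these data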;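 note: signal is the Cy5 over europium emission ratio at 671 and 618 nm; 0% = plate median of compound wells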
MBD2 DNA inh: inhibitors of MBD2 binding to methylated DNA, primary screen, biochemical, TR-FRET, DNA-binding domain, human; MBD2 binding to methylated oligonucleotide; inhibition, % at 4.4 µM; actives 0.31% (n = 370,000); in the data active = inhibition above about 13%
Rin1 Abl inh: inhibitors of Rin1-Abl protein binding, primary screen, biochemical, TR-FRET. Tyrosine-protein kinase ABL1 (Homo sapiens) + Ras and Rab interactor 1 (Homo sapiens), …. inhibition, % at 7.35 µM. actives 0.4% (n = 360,000); in the data active = inhibition above about 5%, passing the limit was not always enough
UHRF1 DNA bind: UHRF1 methylated DNA binding inhibitors, counter-screen for MBD2 inhibitor project, biochemical, TR-FRET, human UHRF1; inhibition, % at 4.4 µM; actives 25% (n = 1,000); shares compounds with MBD2 DNA inh; UHRF1 binding to methylated oligonucleotide;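 note: UHRF1 SRA domain binding a labeled hemimethylated CpG hairpin DNA; 0% = vehicle only and 100% = reference inhibitor with vehicle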
MBD2 confirm: inhibitors of MBD2 binding to methylated DNA, confirmation, biochemical, TR-FRET, DNA-binding domain, human; shares compounds with MBD2 DNA inh; TR-FRET MBD2-DBD binding to methylated oligonucleotide; inhibition, % at 4.4 µM; actives 26% (n = 1,000); AID 720531, 2013; in the data active = inhibition above about 14%
Starred values were filed as active, the others as inactive; · = not tested or not shown. Hits are enriched below; roughly 1.9% of the tested compounds scored in any of these assays. Cut-off read from the data, not from the text of the source, unless noted: active = inhibition above about 21%; inactive = the rest.

SMILES | UHRF1 MBD2 ctr | TDP2 absorb | LEDGF integ inh | MBD2 DNA inh | Rin1 Abl inh | UHRF1 DNA bind | MBD2 confirm
CC1(C)CC(=O)C=C(NCc2ccco2)C1 | 2 | 1 | -2 | 35* | 0 | 4 | 3
O=C(COC(=O)c1ccccc1O)Nc1cccc2ccccc12 | 17 | -2 | -1 | 14* | 1 | 9 | 2
CC(=O)OC[C@@H]1CN(Cc2ccccc2)C[C@H](n2ccc3c(N)ncnc32)O1 | 1 | -3 | 0 | 36* | -2 | 11 | 2
O=C(NNC(=O)c1cccc2ccccc12)c1ccc(Cl)c(Cl)c1 | -2 | -3 | 0 | 66* | -3 | 2 | 0
CCCCCCC12C(=Cc3cc(C)ccc31)c1ccccc1C(CC(=O)NCc1ccccc1)N2C(=O)OC (configuration not stated) | 54* | -3 | 7 | 29* | · | 4 | 1
O=C(NC1CC1)c1sc2cc(Cl)ccc2c1Cl | -3 | 2 | -2 | 1 | -6 | · | ·
Cc1ccc(C(=O)OCc2nnc(-c3ccccc3)o2)s1 | -3 | 16 | 1 | 3 | 0 | · | ·
Cc1ccc(NC2=C/C(=N/S(=O)(=O)c3cccs3)c3ccccc3C2=O)cc1C | -3 | -1 | 5 | 1 | -4 | · | ·
CC(C)N1CC2(CC(c3ccccc3C(F)(F)F)=NO2)CN1C(=O)c1ccco1 (configuration not stated) | 0 | 2 | 3 | -1 | -2 | · | ·
O=S1(=O)CC(N2CCCC2)CN1 (configuration not stated) | 15 | 8 | 3 | 15* | · | 10 | 3
Clc1ccc2c(c1)-c1ccccc1C1=NCCN12 | -3 | 9 | -5 | 22* | 0 | 2 | 42*
NC(CO)c1csc(Nc2ccc(C(F)(F)F)cn2)n1 (configuration not stated) | -3 | -5 | 0 | 3 | 2 | · | ·
COP1(=O)CCOCC[C@H](CC(C)C)NC(=O)[C@H](CC(C)C)N1 (some centres not stated) | 0 | -5 | -2 | 1 | · | · | ·
COc1cccc2c1C(=O)c1c(O)c3c(c(O)c1C2=O)CC(O)(C(=O)CO)CC3OC1CC(N(C)C)C(O)C(C)O1 (configuration not stated) | 97* | 0 | 13 | 113* | -14 | 99* | 111*
Cc1ccc(CN2C(=O)C3CCCN3c3ncccc32)cc1 (configuration not stated) | -2 | -7 | -2 | 52* | 2 | 5 | 3
COc1ccc(NC(=O)/C(C#N)=C\c2ccc(Br)o2)cc1 | 14 | 7 | 2 | 14* | -2 | 20 | 6
CC(=O)Nc1cccc(/C(C)=N/NC(=O)c2ccc(O)cc2)c1 | -2 | 3 | 2 | -5 | -1 | · | ·
S=c1[nH]nc(-c2ccco2)n1-c1ccccc1Cl | -4 | 4 | 0 | 0 | -4 | · | ·
Cc1cccc(-n2c3nc(=O)[nH]c(=O)c-3cc3c(C)nn(-c4ccccc4)c32)c1C | -1 | 12 | -2 | 0 | 2 | · | ·
c1ccc2c(C(c3nnnn3-c3ccc4c(c3)OCCO4)N3CCCC3)ccnc2c1 (configuration not stated) | -6 | 2 | -1 | -4 | · | · | ·
C[C@H]1[C@H](NC(=O)c2ccc(Cl)cc2)CC[C@@]23CCCN2C(=O)CCC[C@@H]13 | 2 | -2 | 1 | -2 | · | · | ·
CCOC(=O)Cn1cc(CN2CCS(=O)(=O)N(Cc3ccccc3)C(C(=O)OC)C2)nn1 (configuration not stated) | 16 | -1 | -3 | 14* | · | 9 | 4
COCCCN1C(=O)[C@H](CC(=O)NCCc2ccccc2OC)[C@]2(C(=O)OC)CCCCC=C12 | 1 | -2 | -5 | 4 | · | · | ·
COc1cc(OC)cc(-c2oc3cccnc3c2C#CCCO)c1 | 2 | 4 | 1 | 21* | 1 | 2 | 0
